Data as given in ChEMBL document CHEMBL1800018, “Discovery of a series of imidazo[4,5-b]pyridines with dual activity at angiotensin II type 1 receptor and peroxisome proliferator-activated receptor-γ” (J Med Chem, 2011).
Calls of active or inactive are those of the source. No cut-off for these calls is given here.

Columns and labels:
[1] = target: T1, Type-1 angiotensin II receptor (Homo sapiens, UniProt P30556); experiment: Displacement of [125I]Tyr4-Sar1,Ile8-Angiotensin II from human Angiotensin 1 receptor after 60 mins by scintillation counting
T1 sequence (P30556 whole entry): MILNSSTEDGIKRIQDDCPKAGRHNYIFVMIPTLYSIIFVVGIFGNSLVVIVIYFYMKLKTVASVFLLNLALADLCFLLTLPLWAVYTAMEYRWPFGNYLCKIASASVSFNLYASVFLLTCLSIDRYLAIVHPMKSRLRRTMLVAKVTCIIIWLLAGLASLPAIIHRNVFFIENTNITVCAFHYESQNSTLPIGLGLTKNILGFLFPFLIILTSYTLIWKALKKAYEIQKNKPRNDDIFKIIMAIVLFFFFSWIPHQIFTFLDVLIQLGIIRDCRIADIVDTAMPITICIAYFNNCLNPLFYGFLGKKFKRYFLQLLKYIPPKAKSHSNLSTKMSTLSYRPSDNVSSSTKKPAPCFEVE

[2] = target: T2, Peroxisome proliferator-activated receptor gamma (Homo sapiens, UniProt P37231); experiment: Partial agonist activity at human PPARgamma-LBD/Gal4 DNA binding domain by transactivation assay
T2 sequence (P37231 whole entry): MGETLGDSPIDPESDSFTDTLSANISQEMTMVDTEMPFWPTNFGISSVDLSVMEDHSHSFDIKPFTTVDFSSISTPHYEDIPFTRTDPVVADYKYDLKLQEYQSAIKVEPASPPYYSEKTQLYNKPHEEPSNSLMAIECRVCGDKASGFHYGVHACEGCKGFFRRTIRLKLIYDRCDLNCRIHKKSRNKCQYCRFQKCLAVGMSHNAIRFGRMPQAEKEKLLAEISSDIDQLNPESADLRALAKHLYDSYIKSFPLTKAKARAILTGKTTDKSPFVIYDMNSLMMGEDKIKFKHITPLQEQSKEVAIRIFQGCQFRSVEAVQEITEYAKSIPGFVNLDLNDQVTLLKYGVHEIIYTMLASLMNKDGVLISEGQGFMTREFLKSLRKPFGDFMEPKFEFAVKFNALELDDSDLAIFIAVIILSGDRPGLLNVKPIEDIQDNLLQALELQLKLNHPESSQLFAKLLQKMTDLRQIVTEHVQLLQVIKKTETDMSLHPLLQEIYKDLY

[3] = system: Rattus norvegicus; experiment: Antidiabetic activity in ZDF rat assessed as blood glucose level at 100 mg/kg, po QD for 40 days (reference value: 771+/-60 mg/dL); assay type: functional
[4] = system: Rattus norvegicus; experiment: Antidiabetic activity in ZDF rat assessed as triglyceride level at 100 mg/kg, po QD for 40 days (reference value: 618+/-52 mg/dL); assay type: functional
[5] = system: Rattus norvegicus; experiment: Antidiabetic activity in ZDF rat assessed as body weight gain at 100 mg/kg, po QD for 40 days (reference value: 133+/-9 g); assay type: functional
How it was run: (§1)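 Male ZDF rats, starting at about 6 weeks old, were dosed orally once daily for 40 days in 1.5% CMC/0.2% Tween 20 suspension, n = 8/group. Body weight was followed over the study. Gain was calculated per animal from day 0 to day 40 and compared with vehicle and pioglitazone (3 mg/kg) groups. Data are mean ± SEM.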

[6] = system: Rattus norvegicus; experiment: Antidiabetic activity in ZDF rat assessed as adiponectin level at 100 mg/kg, po QD for 40 days (reference value: 11.9+/-1.5 ug/ml); assay type: functional
[7] = system: Rattus norvegicus; experiment: Antidiabetic activity in ZDF rat assessed as body weight gain at 100 mg/kg, po QD for 40 days measured on day 32 (reference value: 133+/-9 g); assay type: functional, organism-based; parameters: dose 100 mg/kg
[8] = system: Rattus norvegicus; experiment: Antidiabetic activity in ZDF rat assessed as triglyceride level at 3 mg/kg, po QD for 40 days (reference value: 618+/-52 mg/dL); assay type: functional
[9] = system: Rattus norvegicus; experiment: Antidiabetic activity in ZDF rat assessed as body weight gain at 3 mg/kg, po QD for 40 days (reference value: 133+/-9 g); assay type: functional; how it was run: as §1
[10] = system: Rattus norvegicus; experiment: Antidiabetic activity in ZDF rat assessed as adiponectin level at 3 mg/kg, po QD for 40 days (reference value: 11.9+/-1.5 ug/ml); assay type: functional
[11] = system: Rattus norvegicus; experiment: Antidiabetic activity in ZDF rat assessed as body weight gain at 3 mg/kg, po QD for 40 days measured on day 6 (reference value: 133+/-9 g); assay type: functional, organism-based; parameters: dose 3 mg/kg
[12] = system: Rattus norvegicus; experiment: Antidiabetic activity in ZDF rat assessed as blood glucose level at 3 mg/kg, po QD for 40 days (reference value: 771+/-60 mg/dL); assay type: functional

Structure (SMILES) | IC50 [1] | EC50 [2] | further results
CCc1nc2c(C)c(C)c(C)nc2n1[C@H]1CCc2cc(-c3ccccc3-c3nnn[nH]3)ccc21 | 202 nM | 1820 nM | –
CCCc1nc2c(C)cc(-c3nc4ccccc4n3C)cc2n1Cc1ccc(-c2ccccc2C(=O)O)cc1 | – | 1520 nM | Activity [3]: 510 mg/dL; Activity [4]: 935 mg/dL; Activity [5]: 157 g; Activity [6]: 13.2 µg/mL; Activity [7]: Active
CCc1nc2c(C)cc(C)nc2n1[C@H]1CCc2cc(-c3ccccc3-c3nnn[nH]3)ccc21 | 7.6 nM | 591 nM | –
CCCc1nc2c(C)cc(C)nc2n1[C@H]1CCc2cc(-c3ccccc3-c3nnn[nH]3)ccc21 | 13.3 nM | 1320 nM | –
CCc1nc2c(C)cc(Cc3ccccc3)nc2n1[C@H]1CCc2cc(-c3ccccc3-c3nnn[nH]3)ccc21 | 5.2 nM | – | –
CCCCc1nc2c(C)cc(C)nc2n1C1CCc2cc(-c3ccccc3-c3nn[nH]n3)ccc21 (racemic) | 238 nM | 2200 nM | –
CCc1cc(C)c2nc(C(C)C)n([C@H]3CCc4cc(-c5ccccc5-c5nnn[nH]5)ccc43)c2n1 | 16.9 nM | 264 nM | –
CCc1ccc(CCOc2ccc(CC3SC(=O)NC3=O)cc2)nc1 (stereo unspecified) [PIOGLITAZONE] | – | – | Activity [8]: 316 mg/dL; Activity [9]: 269 g; Activity [10]: 30.5 µg/mL; Activity [11]: Active; Activity [12]: 118 mg/dL
CCc1cc(C)c2nc(CC)n([C@H]3CCc4cc(-c5ccccc5-c5nnn[nH]5)ccc43)c2n1 | 6.8 nM | 494 nM | –
CCc1nc2c(C)cc(C)nc2n1C1CCc2cc(-c3ccccc3-c3nn[nH]n3)ccc21 (racemic) | 96 nM | 574 nM | –
CCc1nc2c(CC(C)C)cc(C)nc2n1[C@H]1CCc2cc(-c3ccccc3-c3nnn[nH]3)ccc21 | 748 nM | 165 nM | –
Cc1cc(C)c2nc(C3CC3)n([C@H]3CCc4cc(-c5ccccc5-c5nnn[nH]5)ccc43)c2n1 | 8.2 nM | 762 nM | –

More lines, main results first:

IC50 [1] | EC50 [2] | Structure (SMILES) | further results
10.5 nM | 175 nM | CCc1nc2c(C)cc(CC(C)C)nc2n1[C@H]1CCc2cc(-c3ccccc3C(=O)O)ccc21 | –
661 nM | 2620 nM | CCc1nc2c(C)cc(C)nc2n1[C@@H]1CCc2cc(-c3ccccc3-c3nnn[nH]3)ccc21 | –
– | > 20000 nM | CCc1nc2c(C)cc(C)nc2n1Cc1ccc(-c2ccccc2-c2nnn[nH]2)cc1 [L-158809] | –
10.2 nM | 295 nM | Cc1cc(C)c2nc(C(C)C)n([C@H]3CCc4cc(-c5ccccc5-c5nnn[nH]5)ccc43)c2n1 | –
3.5 nM | 89 nM | Cc1cc(CC(C)C)nc2c1nc(C(C)C)n2[C@H]1CCc2cc(-c3ccccc3-c3nnn[nH]3)ccc21 | –
15.7 nM | 1340 nM | CCc1c(C)nc2c(nc(CC)n2[C@H]2CCc3cc(-c4ccccc4-c4nnn[nH]4)ccc32)c1C | –
